{
  "source": "paper PMC5473467",
  "about": "(Nature, 2017)",
  "key": {"[1]": {"test_system": "Pf 3D7", "assay": "P. falciparum 3D7 growth inhibition", "assay_type": "cell-based", "details": "Plasmodium falciparum, 3D7, read-out: Pf 3D7 IC50"}, "[2]": {"test_system": "C. parvum", "assay": "C. parvum cytopathic effect", "assay_type": "cell-based, Cryptosporidium parvum", "details": "for EC50: Cryptosporidium parvum, HCT-8, read-out: Cp CPE EC50", "method_in_brief": "(§1)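 HCT-8 cells were kept in RPMI-1640 with 10% heat-inactivated horse serum. Oocysts were primed in 10 mM HCl in HBSS for 10 min at 37 °C, washed, then excysted in L-15/UltraCULTURE medium with 2 mM taurocholate, 10% horse serum and 200 μM ascorbate. Compound dilutions were made in taurocholate-free medium. EC50 came from ten-point threefold dose–response series.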"}, "[3]": {"target": "T1, CpPI(4)K (cgd8_4500) (Cryptosporidium parvum, UniProt Q5CVD3)", "T1 sequence (Q5CVD3 1-1114)": "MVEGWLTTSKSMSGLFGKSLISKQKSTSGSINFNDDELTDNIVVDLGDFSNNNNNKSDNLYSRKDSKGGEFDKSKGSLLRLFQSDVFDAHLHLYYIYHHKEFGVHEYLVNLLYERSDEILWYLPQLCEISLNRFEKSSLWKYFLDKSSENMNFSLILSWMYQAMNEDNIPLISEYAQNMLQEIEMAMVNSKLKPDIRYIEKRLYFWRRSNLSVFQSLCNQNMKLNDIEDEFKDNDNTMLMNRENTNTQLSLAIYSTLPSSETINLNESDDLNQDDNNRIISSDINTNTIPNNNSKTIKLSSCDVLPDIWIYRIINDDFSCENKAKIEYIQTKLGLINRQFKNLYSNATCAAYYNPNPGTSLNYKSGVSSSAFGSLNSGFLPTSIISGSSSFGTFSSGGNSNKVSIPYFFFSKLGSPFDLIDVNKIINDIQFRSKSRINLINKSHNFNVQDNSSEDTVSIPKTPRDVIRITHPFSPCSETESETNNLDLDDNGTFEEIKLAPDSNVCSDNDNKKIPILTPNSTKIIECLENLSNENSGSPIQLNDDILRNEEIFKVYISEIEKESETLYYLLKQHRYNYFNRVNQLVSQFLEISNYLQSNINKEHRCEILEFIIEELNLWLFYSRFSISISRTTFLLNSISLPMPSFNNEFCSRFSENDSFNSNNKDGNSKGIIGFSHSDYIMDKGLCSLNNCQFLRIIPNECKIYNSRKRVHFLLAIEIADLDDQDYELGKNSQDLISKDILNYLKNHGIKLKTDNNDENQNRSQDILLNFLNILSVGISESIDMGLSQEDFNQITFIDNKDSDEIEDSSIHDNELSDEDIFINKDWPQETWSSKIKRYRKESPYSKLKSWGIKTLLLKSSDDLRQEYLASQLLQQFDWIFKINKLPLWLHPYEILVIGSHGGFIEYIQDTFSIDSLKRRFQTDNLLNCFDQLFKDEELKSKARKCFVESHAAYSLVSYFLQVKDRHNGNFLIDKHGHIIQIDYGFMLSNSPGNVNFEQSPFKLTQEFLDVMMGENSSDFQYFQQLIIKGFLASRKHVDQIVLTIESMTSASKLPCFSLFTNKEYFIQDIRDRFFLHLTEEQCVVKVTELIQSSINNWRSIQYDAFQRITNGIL", "assay": "CpPI", "assay_type": "biochemical, C. parvum", "details": "for IC50: Cp PI(4)K IC50, 3 μM ATP"}, "[4]": {"test_system": "C. hominis", "assay": "C. hominis cytopathic effect", "assay_type": "cell-based, Cryptosporidium hominis", "details": "for EC50: Cryptosporidium hominis, HCT-8, read-out: Ch CPE EC50", "method_in_brief": "as §1"}, "[5]": {"assay": "in vitro", "assay_type": "cell-based", "details": "human, HepG2 CC50, 96 hours"}, "[6]": {"test_system": "C. parvum", "assay": "C. parvum High Content Imaging", "assay_type": "cell-based", "details": "Cryptosporidium parvum, HCT-8, read-out: Cp HCI IC50", "method_in_brief": "as §1"}, "[7]": {"test_system": "C. parvum UGA2 Fluc", "assay": "Mouse model following tissue parasite load using whole-animal imaging", "assay_type": "in vivo, IFN-γKO mice", "details": "100 mg/kg daily from day 7"}},
  "data": [
    {"smiles": "CS(=O)(=O)c1ccc(-c2cnc(N)c(-c3ccc(C(F)(F)F)nc3)c2)cc1", "note": "[MMV390048]", "values": [
      {"measurement": "IC50", "setting": "[1]", "value": "0.042 ± 0.022", "unit": "µM"},
      {"measurement": "activity against C. parvum", "setting": "[2]", "value": "inactive"},
      {"measurement": "EC50", "setting": "[2]", "value": "12.8 ± 6.26", "unit": "µM"},
      {"measurement": "inhibition of CpPI(4)K enzymatic activity", "setting": "[3]", "value": "do not inhibit"},
      {"measurement": "IC50", "setting": "[3]", "value": "8.33 ± 2.35", "unit": "µM"},
      {"measurement": "activity against C. hominis", "setting": "[4]", "value": "inactive"},
      {"measurement": "EC50", "setting": "[4]", "value": "11.8 ± 2.76", "unit": "µM"},
      {"measurement": "CC50", "setting": "[5]", "value": "26.2 ± 16.1", "unit": "µM"},
      {"measurement": "IC50", "setting": "[6]", "value": 13.4, "unit": "µM"}
    ]},
    {"smiles": "CC(=O)Oc1ccccc1C(=O)Nc1ncc([N+](=O)[O-])s1", "note": "[Nitazoxanide]", "values": [
      {"measurement": "IC50", "setting": "[1]", "value": "> 10", "unit": "µM"},
      {"measurement": "EC50", "setting": "[2]", "value": "14.3 ± 7.13", "unit": "µM"},
      {"measurement": "IC50", "setting": "[3]", "value": "> 10", "unit": "µM"},
      {"measurement": "EC50", "setting": "[4]", "value": "> 20", "unit": "µM"},
      {"measurement": "CC50", "setting": "[5]", "value": "12.7 ± 2.38", "unit": "µM"},
      {"measurement": "IC50", "setting": "[6]", "value": "2.93 ± 0.808", "unit": "µM"},
      {"measurement": "tissue load", "setting": "[7]", "value": "no change"}
    ]}
  ]
}
